The values that follow come from ChEMBL document CHEMBL1126871, “Non-steroidal glucocorticoid-like substances: receptor binding and in vivo activity” (J Med Chem, 1993).

In experiment [1] the target is T1, Glucocorticoid receptor (Rattus norvegicus) (UniProt P06536).
T1 sequence (whole entry): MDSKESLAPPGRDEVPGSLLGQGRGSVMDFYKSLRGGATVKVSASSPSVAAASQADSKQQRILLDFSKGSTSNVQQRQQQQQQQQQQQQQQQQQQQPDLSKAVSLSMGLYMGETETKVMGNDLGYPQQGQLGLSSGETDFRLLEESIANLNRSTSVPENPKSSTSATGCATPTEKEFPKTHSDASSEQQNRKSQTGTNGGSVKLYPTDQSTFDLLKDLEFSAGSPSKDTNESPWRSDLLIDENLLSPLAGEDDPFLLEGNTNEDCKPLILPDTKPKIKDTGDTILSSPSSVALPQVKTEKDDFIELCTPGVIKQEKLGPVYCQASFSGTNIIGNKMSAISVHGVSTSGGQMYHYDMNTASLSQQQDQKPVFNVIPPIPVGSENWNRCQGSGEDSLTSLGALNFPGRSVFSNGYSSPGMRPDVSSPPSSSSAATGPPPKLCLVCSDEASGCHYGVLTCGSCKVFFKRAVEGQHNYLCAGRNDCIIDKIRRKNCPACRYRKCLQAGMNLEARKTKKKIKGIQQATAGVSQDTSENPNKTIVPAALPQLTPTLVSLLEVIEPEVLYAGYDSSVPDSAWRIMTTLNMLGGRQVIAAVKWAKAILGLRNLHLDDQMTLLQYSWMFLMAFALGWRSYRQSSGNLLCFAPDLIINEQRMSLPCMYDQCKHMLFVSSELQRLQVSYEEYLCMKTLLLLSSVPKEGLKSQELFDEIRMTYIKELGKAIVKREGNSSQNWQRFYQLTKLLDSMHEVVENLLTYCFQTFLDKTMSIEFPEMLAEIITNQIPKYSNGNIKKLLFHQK
The experiment is described as follows: In vivo glucocorticoid profile, depression of thymus weight in rat at 50 mg/kg peroral dose. The experiment is classed as functional, organism-based. Details: dose 50 mg/kg. In a few lines: (§1)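 Two-week oral glucocorticoid profile in rats. Thymus weight, adrenal weight and body weight gain are each expressed as % change from control.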

In experiment [2] the target is T1, Glucocorticoid receptor (Rattus norvegicus). Briefly: In vivo glucocorticoid profile, depression of body weight gain without altered food consumption in rat at 50 mg/kg peroral dose. The experiment is classed as functional, organism-based. Details: dose 50 mg/kg. In a few lines:
as §1

For experiment [3] the target is unchanged. The experiment is described as follows: In vivo antiinflammatory activity in the rat, alpha-tocopherol filled pouch 25 mg/kg peroral dose; IA = inactive. It counts as functional, organism-based. Details: dose 25 mg/kg. In a few lines: (§2)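 Rats receive an air-filled pouch injected with 0.5 mL DL-α-tocopherol. Oral doses are given daily for 7 days, starting on the day of pouch formation, as suspensions in 1% gum tragacanth. ED50 is in mg/kg po.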

Experiment [4] shares this target. Briefly: In vivo glucocorticoid profile, depression of adrenal weight in rat at 50 mg/kg peroral dose. It counts as functional, organism-based. On the set-up: dose 50 mg/kg. In a few lines: as §1
Experiment [5] shares this target. Briefly: (§3) In vivo glucocorticoid profile, depression of adrenal weight in rat at 100 mg/kg peroral dose. The experiment is classed as functional, organism-based. Details: dose 100 mg/kg. In a few lines:
(§4)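 Two-week oral dosing test in rats. At the end, thymus weight, adrenal weight and body weight gain are recorded and expressed as % change from control.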

The target is the same in experiment [6]. The experiment is described as follows: In vivo glucocorticoid profile, depression of adrenal weight in rat at 25 mg/kg peroral dose. It counts as functional, organism-based. Details: dose 25 mg/kg. In a few lines:
as §1

The target is the same in experiment [7]. Briefly: In vivo glucocorticoid profile, depression of body weight gain without altered food consumption in rat at 25 mg/kg peroral dose. The experiment is classed as functional, organism-based. Details: dose 25 mg/kg. In a few lines: as §1
For experiment [8] the target is unchanged. The experiment is described as follows: In vivo glucocorticoid profile, depression of thymus weight in rat at 25 mg/kg peroral dose. It counts as functional, organism-based. On the set-up: dose 25 mg/kg. In a few lines: as §1
Experiment [9] shares this target. The experiment is described as follows: In vivo glucocorticoid profile, depression of thymus weight in rat at 100 mg/kg peroral dose. It counts as functional, organism-based. Details: dose 100 mg/kg. In a few lines:
as §1

Experiment [10] has the same target. The experiment is described as follows: In vivo glucocorticoid profile, depression of thymus weight in rat at 5 mg/kg peroral dose. It counts as functional, organism-based. On the set-up: dose 5 mg/kg. In a few lines:
as §1

Experiment [11] shares this target. The experiment is described as follows: (§5) In vivo glucocorticoid profile, depression of adrenal weight in rat at 1 mg/kg peroral dose. The experiment is classed as functional, organism-based. On the set-up: dose 1 mg/kg. In a few lines:
as §4

Experiment [12] shares this target. The experiment is described as follows: (§6) In vivo glucocorticoid profile, depression of body weight gain without altered food consumption in rat at 1 mg/kg peroral dose. It counts as functional, organism-based. On the set-up: dose 1 mg/kg. In a few lines:
as §4

Experiment [13] has the same target. The experiment is described as follows: In vivo glucocorticoid profile, depression of adrenal weight in rat at 5 mg/kg peroral dose. It counts as functional, organism-based. On the set-up: dose 5 mg/kg. In a few lines:
as §1

Experiment [14] shares this target. The experiment is described as follows: (§7) In vivo glucocorticoid profile, depression of thymus weight in rat at 1 mg/kg peroral dose. It counts as functional, organism-based. Details: dose 1 mg/kg. In a few lines: as §4
Experiment [15] has the same target. The experiment is described as follows: (§8) In vivo glucocorticoid profile, depression of body weight gain without altered food consumption in rat at 5 mg/kg peroral dose. The experiment is classed as functional, organism-based. Details: dose 5 mg/kg. In a few lines:
as §1

Experiment [16] has the same target. Briefly: In vivo antiinflammatory activity in the rat, alpha-tocopherol filled pouch 50 mg/kg peroral dose; IA = inactive. The experiment is classed as functional, organism-based. Details: dose 50 mg/kg.
For experiment [17] the target is unchanged. Briefly: In vivo glucocorticoid profile, depression of body weight gain without altered food consumption in rat at 100 mg/kg peroral dose. Details: dose 100 mg/kg. The experiment is classed as functional, organism-based. In a few lines: as §1
Experiment [18] has the same target. The experiment is described as follows: Relative binding affinity (RBA) for glucocorticoid receptor from rat liver cytosol by displacement of [3H]-RU-28,362. In a few lines: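 Competitive binding to glucocorticoid receptor in liver cytosol from adrenalectomized rats, with [3H]RU28362 as ligand. RBA is derived from the concentrations of dexamethasone and of competitor giving 50% binding inhibition. A value of zero means binding was too low to measure.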
A general note: In a radioligand displacement assay an active substance lowers the binding of a labelled ligand.

Experiment [19] has the same target. The experiment is described as follows: In vivo antiinflammatory activity in the rat, alpha-tocopherol filled pouch 48 mg/kg peroral dose; IA = inactive. The experiment is classed as functional, organism-based. Details: dose 48 mg/kg.
Experiment [20] shares this target. The description is as §5. It counts as functional, organism-based. On the set-up: dose 1 mg/kg. In a few lines:
as §1
This is another data set of the same source.

The target is the same in experiment [21]. The experiment is described as follows: In vivo anti-inflammatory activity in the rat, alpha-tocopherol filled pouch peroral dose. The experiment is classed as functional, organism-based. In a few lines:
as §2

For experiment [22] the target is unchanged. The description is as §6. It counts as functional, organism-based. On the set-up: dose 1 mg/kg. In a few lines:
as §1
This is another data set of the same source.

Experiment [23] has the same target. The experiment is described as §7. The experiment is classed as functional, organism-based. Details: dose 1 mg/kg. In a few lines:
as §1
The source holds these as a separate data set.

Experiment [24] shares this target. The description is as §8. The experiment is classed as functional, organism-based. On the set-up: dose 5 mg/kg. In a few lines:
as §4
The source holds these as a separate data set.

Experiment [25] has the same target. Briefly: In vivo antiinflammatory activity in the rat, alpha-tocopherol filled pouch peroral dose; IA = inactive. The experiment is classed as functional, organism-based. In a few lines: as §2
Experiment [26] has the same target. Described as §3. The experiment is classed as functional, organism-based. On the set-up: dose 100 mg/kg. In a few lines:
as §1
The source holds these as a separate data set.

Activity calls are given as the source filed them. No cut-off for these calls is given here.

The ED50 is the midpoint of the dose-response relation. In the case of `CC(C)N1C(=O)N(C(C)C)C(=O)C2(CC=C3[C@H](CCC4=Cc5c(cnn5-c5ccc(F)cc5)C[C@@]43C)O2)C1=O`, the Change in experiment [1] and in [4] was 0% each time. The same compound had a Weight gain in experiment [2] of 0. In addition, the ED50 result in [3] is “inactive”.
Take `CCN1C(=O)N(CC)C(=O)C2(CC=C3[C@H](CCC4=Cc5c(cnn5-c5ccc(F)cc5)C[C@@]43C)O2)C1=O`: the Change is -45% in [5], 0% in [6], -34% in experiment [8] and -34% in experiment [9]. This compound had a Weight gain in experiment [7] of 0. Further, the ED50 entry in [3] was “inactive”.
Take `C#C[C@]1(O)CCC2[C@@H]3CCC4=Cc5c(cnn5-c5ccc(F)cc5)C[C@]4(C)C3=CC[C@@]21C` (stereo not given in full): the Change is -76% in experiment [10], -35% in experiment [11], -60% in experiment [13] and -41% in experiment [14]. The Weight gain in [12] was 0; in [15] it was -145.
For `CCCN1C(=O)N(CCC)C(=O)C2(CC=C3[C@H](CCC4=Cc5c(cnn5-c5ccc(F)cc5)C[C@@]43C)O2)C1=O`, the Change in [1] and in experiment [4] was 0% throughout. The Weight gain in [2] is 0. The ED50 result in experiment [3] is “inactive”.
Turning to `C[C@]12Cc3cnn(-c4ccccc4)c3C=C1CC[C@@H]1OC3(CC=C12)C(=O)NC(=O)NC3=O`, the Change in [1] is -34%; in experiment [5], 0%; in experiment [9], 0%; in [4], 0%. Besides, the ED50 result in [16] was “inactive”. The Weight gain in [2] and in experiment [17] was 0 in each case.
In experiment [18], `CN1C(=O)N(C)C(=O)C2(CC=C3[C@H](CCC4=Cc5c(cnn5-c5ccncc5)C[C@@]43C)O2)C1=O` had an RBA of 0.72%.
For the compound `C=CCN1C(=O)N(CC=C)C(=O)C2(CC=C3[C@H](CCC4=Cc5c(cnn5-c5ccc(F)cc5)C[C@@]43C)O2)C1=O`, the Change is -34% in experiment [1] and -37% in experiment [4]. This compound had a Weight gain in experiment [2] of -58. Besides, the ED50 entry in experiment [19] is “inactive”.
Regarding `C[C@H]1C[C@@H]2[C@H]([C@@H](O)C[C@@]3(C)[C@H]2CC[C@]3(O)C(=O)CO)[C@@]2(C)C=CC(=O)C=C12`, the Change is 0% in experiment [20], -70% in [10], -42% in experiment [13] and -40% in experiment [23]. The compound also gave an ED50 in experiment [21] of 2 mg/kg. Also, the results for the Weight gain in experiment [22] and in [15] were -45 and -79, respectively.
As to `CC(=O)C1CC=C2[C@H](CCC3=Cc4c(cnn4-c4ccc(F)cc4)C[C@@]32C)C1C(C)=O` (stereo not given in full), in [13], the Change was -40%. The Weight gain in experiment [24] is -80.
Consider `C[C@]12Cc3cnn(-c4ccc(F)cc4)c3C=C1CC[C@H]1C2=CCCC1c1ccccn1` (stereo not given in full), for which the ED50 entry in experiment [25] is “inactive”. The compound further yielded a Weight gain in experiment [17] of -88. The values for the Change in experiment [9] and in [26] were -64% and -48%, respectively.
